Experimental data reported in ChEMBL document CHEMBL3124899, “Design, synthesis, and characterization of α-ketoheterocycles that additionally target the cytosolic port Cys269 of fatty acid amide hydrolase” (J Med Chem, 2014).
Active and inactive are the calls of the source. The calls are words filed in the database; no cut-off is given here.

Legend:
[1] = biological target: T1, Fatty-acid amide hydrolase 1 (Rattus norvegicus, UniProt P97612); experiment: Time-dependent inhibition of recombinant rat FAAH expressed in Escherichia coli assessed as breakdown of [14C]-oleamide preincubated for 6 hrs by Dixon plot analysis
T1 sequence (P97612 whole entry): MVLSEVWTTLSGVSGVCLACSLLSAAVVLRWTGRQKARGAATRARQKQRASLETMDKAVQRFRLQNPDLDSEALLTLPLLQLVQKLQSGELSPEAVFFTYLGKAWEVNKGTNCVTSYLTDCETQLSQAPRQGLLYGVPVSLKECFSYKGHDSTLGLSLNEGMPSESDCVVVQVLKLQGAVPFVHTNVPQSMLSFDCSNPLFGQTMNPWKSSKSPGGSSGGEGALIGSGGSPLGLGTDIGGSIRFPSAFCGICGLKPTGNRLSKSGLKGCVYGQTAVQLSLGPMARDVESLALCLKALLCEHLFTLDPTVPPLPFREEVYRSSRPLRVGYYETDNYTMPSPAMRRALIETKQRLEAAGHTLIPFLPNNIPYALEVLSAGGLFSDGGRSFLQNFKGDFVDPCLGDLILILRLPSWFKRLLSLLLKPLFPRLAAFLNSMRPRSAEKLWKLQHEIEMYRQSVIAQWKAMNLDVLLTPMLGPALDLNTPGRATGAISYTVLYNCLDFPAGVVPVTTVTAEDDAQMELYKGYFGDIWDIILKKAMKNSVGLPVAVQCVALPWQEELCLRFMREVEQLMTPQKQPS
Procedure, shortened: (§1)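 The reaction used 20 μM 14C-oleamide in pH 9.0 Tris/EDTA/Triton X-100/Hepes buffer at 20–23 °C, at three inhibitor concentrations. HCl-quenched time points were analysed by EtOAc extraction and TLC for oleic acid formation. Ki came from a Dixon plot.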

[2] = biological target: T1, Fatty-acid amide hydrolase 1; experiment: Inhibition of recombinant rat FAAH expressed in Escherichia coli assessed as breakdown of [14C]-oleamide by Dixon plot analysis
Procedure, shortened: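 Purified rat FAAH expressed in E. coli, with no inhibitor preincubation. The enzyme was at 1 nM, or 800, 500 or 200 pM for tight binders. It was mixed with 20 μM 14C-oleamide in pH 9.0 Tris/EDTA/glycerol/Triton X-100/Hepes buffer at room temperature, with three inhibitor concentrations. Aliquots were quenched in 0.1 N HCl at three time points, extracted with EtOAc and separated by TLC. Ki came from a Dixon plot.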

[3] = biological target: T1, Fatty-acid amide hydrolase 1; experiment: Time-dependent inhibition of recombinant rat FAAH expressed in Escherichia coli assessed as breakdown of [14C]-oleamide preincubated for 1 hr by Dixon plot analysis; procedure, shortened: as §1
Mus musculus [4] = experiment: In vivo inhibition of FAAH in C57Bl/6J mouse assessed as increase in OEA level in brain at 30 mg/kg, ip measured within 2 to 3 hrs; format: functional, organism-based; parameters: dose 30 mg/kg
Mus musculus [5] = experiment: In vivo inhibition of FAAH in C57Bl/6J mouse assessed as increase in AEA level in brain at 30 mg/kg, ip measured within 2 to 3 hrs; format: functional, organism-based; parameters: dose 30 mg/kg
[6] = biological target: T2, Fatty-acid amide hydrolase 1 (Rattus norvegicus) (UniProt P97612); details: 1 to 10 nM
T2 sequence (whole entry): T1 sequence (P97612 whole entry)

Mus musculus [7] = experiment: In vivo inhibition of FAAH in C57Bl/6J mouse assessed as increase in PEA level in brain at 30 mg/kg, ip measured within 2 to 3 hrs; format: functional, organism-based; parameters: dose 30 mg/kg
Mus musculus [8] = experiment: In vivo inhibition of FAAH in C57Bl/6J mouse assessed as increase in OEA level in brain at 30 mg/kg, ip measured within 1.5 to 3 hrs; format: functional, organism-based; parameters: dose 30 mg/kg
Mus musculus [9] = experiment: In vivo inhibition of FAAH in C57Bl/6J mouse assessed as increase in AEA level in brain at 30 mg/kg, ip measured within 1.5 to 3 hrs; format: functional, organism-based; parameters: dose 30 mg/kg
Mus musculus [10] = organism: Mus musculus; experiment: Selectivity ratio of IC50 for mouse brain membrane ABHD6 to IC50 for mouse FAAH
Mus musculus [11] = experiment: In vivo inhibition of FAAH in C57Bl/6J mouse assessed as increase in OEA level in brain at 30 mg/kg, ip measured after > 6 hrs; format: functional, organism-based; parameters: dose 30 mg/kg
Mus musculus [12] = organism: Mus musculus; experiment: Selectivity ratio of IC50 for mouse brain membrane MAGL to IC50 for mouse FAAH
Mus musculus [13] = experiment: In vivo inhibition of FAAH in C57Bl/6J mouse assessed as increase in AEA level in brain at 30 mg/kg, ip after 3 hrs relative to vehicle-treated control; format: functional; details: route intraperitoneal
Procedure, shortened: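 Male C57Bl/6J mice (<6 months, 20–28 g), n = 3, received 30 mg/kg i.p. in 18:1:1 saline/ethanol/emulphor at 10 μL/g. Brains were taken 3 h later and homogenized in CHCl3/MeOH/Tris with d4-PEA, d4-AEA and pentadecanoic acid standards. The organic extract was quantified by LC–ESI-MS/MS in positive mode and compared with vehicle-treated mice.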

[14] = biological target: T2, Fatty-acid amide hydrolase 1 (Rattus norvegicus); experiment: Irreversible inhibition of recombinant rat FAAH expressed in Escherichia coli assessed as remaining activity at IC80 preincubated for 3 hrs followed by 370 fold dilution measured after 18 hrs
[15] = biological target: T2, Fatty-acid amide hydrolase 1 (Rattus norvegicus); experiment: Noncompetitive inhibition of recombinant rat FAAH expressed in Escherichia coli assessed as breakdown of [14C]-oleamide at 1 to 5 nM preincubated for 3 hrs by Lineweaver-Burk plot analysis
Mus musculus [16] = organism: Mus musculus; experiment: Selectivity ratio of IC50 for mouse brain membrane KIAA1363 to IC50 for mouse FAAH
Mus musculus [17] = experiment: In vivo inhibition of FAAH in C57Bl/6J mouse assessed as increase in AEA level in brain at 30 mg/kg, ip measured after > 6 hrs; format: functional, organism-based; parameters: dose 30 mg/kg
Mus musculus [18] = experiment: In vivo inhibition of FAAH in C57Bl/6J mouse assessed as increase in PEA level in brain at 30 mg/kg, ip measured after > 6 hrs; format: functional, organism-based; parameters: dose 30 mg/kg
Mus musculus [19] = experiment: In vivo inhibition of FAAH in C57Bl/6J mouse assessed as increase in PEA level in brain at 30 mg/kg, ip measured within 1.5 to 3 hrs; format: functional, organism-based; parameters: dose 30 mg/kg
[20] = Chemical stability in assay buffer assessed as compound hydrolysis after 6 hrs; format: physicochemical
[21] = biological target: T2, Fatty-acid amide hydrolase 1 (Rattus norvegicus); experiment: Competitive reversible inhibition of recombinant rat FAAH expressed in Escherichia coli using [14C]-oleamide as substrate at 3 to 5 nM preincubated for 3 hrs by Lineweaver-Burk plot analysis
[22] = biological target: T2, Fatty-acid amide hydrolase 1 (Rattus norvegicus); experiment: Competitive reversible inhibition of recombinant rat FAAH expressed in Escherichia coli using [14C]-oleamide as substrate at 1 to 5 nM preincubated for 3 hrs by Lineweaver-Burk plot analysis
[23] = biological target: T2, Fatty-acid amide hydrolase 1 (Rattus norvegicus); experiment: Noncompetitive inhibition of recombinant rat FAAH expressed in Escherichia coli assessed as breakdown of [14C]-oleamide at 3 to 5 nM preincubated for 3 hrs by Lineweaver-Burk plot analysis
[24] = biological target: T1, Fatty-acid amide hydrolase 1; experiment: Time-dependent inhibition of recombinant rat FAAH expressed in Escherichia coli assessed as breakdown of [14C]-oleamide preincubated for 3 hrs by Dixon plot analysis; procedure, shortened: as §1
[25] = biological target: T2, Fatty-acid amide hydrolase 1 (Rattus norvegicus); experiment: Noncompetitive inhibition of recombinant rat FAAH expressed in Escherichia coli assessed as breakdown of [14C]-oleamide at 0.5 to 5 nM preincubated for 3 hrs by Lineweaver-Burk plot analysis
[26] = biological target: T2, Fatty-acid amide hydrolase 1 (Rattus norvegicus); details: 5 to 10 nM
[27] = biological target: T2, Fatty-acid amide hydrolase 1 (Rattus norvegicus); experiment: Mixed-type inhibition of recombinant rat FAAH expressed in Escherichia coli assessed as breakdown of [14C]-oleamide preincubated for 3 hrs by Lineweaver-Burk plot analysis
[28] = biological target: T2, Fatty-acid amide hydrolase 1 (Rattus norvegicus); experiment: Noncompetitive inhibition of recombinant rat FAAH expressed in Escherichia coli assessed as breakdown of [14C]-oleamide at 1 to 3 nM preincubated for 3 hrs by Lineweaver-Burk plot analysis
[29] = Chemical stability in enzymatic assay buffer assessed as transient enzyme adduct formation; format: ADME

SMILES: O=C(CCCCCCc1ccccc1)c1ncc(CCCCCBr)o1
- Ki [1]: 6 nM
- Ki [2]: 6.1 nM
- Ki [3]: 6.1 nM

SMILES: O=C(CCCCCCc1ccccc1)c1ncc(-c2ccccn2)o1
- inhibition (Mus musculus [4]): Active
- inhibition (Mus musculus [5]): Active
- inhibition [6]: Active
- inhibition (Mus musculus [7]): Active

SMILES: N#CCc1ccc(-c2cnc(C(=O)CCCCCCc3ccccc3)o2)nc1
- Ki [1]: 0.5 nM
- inhibition (Mus musculus [8]): Active
- inhibition (Mus musculus [9]): Active
- Ratio IC50 (Mus musculus [10]): > 10000
- inhibition (Mus musculus [11]): Active
- Ratio IC50 (Mus musculus [12]): > 200
- fold change (FC) (Mus musculus [13]): 3.2
- remaining activity after dilution [14]: Active
- inhibition [15]: Active
- Ratio IC50 (Mus musculus [16]): > 10000
- inhibition (Mus musculus [17]): Active
- inhibition (Mus musculus [18]): Active
- inhibition (Mus musculus [19]): Active

SMILES: CSC(=O)CCCCc1cnc(C(=O)CCCCCCc2ccccc2)o1
- Stability [20]: Stable
- inhibition [21]: Active

SMILES: COC(=O)c1ccc(-c2cnc(C(=O)CCCCCCc3ccccc3)o2)nc1
- inhibition [22]: Active

SMILES: COC(=N)Cc1ccc(-c2cnc(C(=O)CCCCCCc3ccccc3)o2)nc1
- Ki [1]: 0.6 nM
- Ratio IC50 (Mus musculus [10]): > 10000
- inhibition [23]: Active
- Ratio IC50 (Mus musculus [12]): > 200
- remaining activity after dilution [14]: Active
- Ratio IC50 (Mus musculus [16]): > 10000

SMILES: CCOS(=O)(=O)/C=C/c1ccc(-c2cnc(C(=O)CCCCCCc3ccccc3)o2)nc1
- Ratio IC50 (Mus musculus [10]): > 10000
- Ratio IC50 (Mus musculus [12]): > 200
- fold change (FC) (Mus musculus [13]): 3.2
- remaining activity after dilution [14]: Active
- inhibition [15]: Active
- Ratio IC50 (Mus musculus [16]): > 10000
- Ki [3]: 0.3 nM

SMILES: O=C(CCCCCCc1ccccc1)c1ncc(-c2ccc(CBr)cn2)o1
- Ki [1]: 0.2 nM
- Ki [24]: 0.2 nM
- inhibition (Mus musculus [8]): Active
- inhibition (Mus musculus [9]): Active
- Ratio IC50 (Mus musculus [10]): > 10000
- inhibition (Mus musculus [11]): Active
- Ratio IC50 (Mus musculus [12]): > 200
- fold change (FC) (Mus musculus [13]): 3.2
- remaining activity after dilution [14]: Active
- Ratio IC50 (Mus musculus [16]): > 10000
- inhibition (Mus musculus [17]): Active
- inhibition (Mus musculus [18]): Active
- inhibition (Mus musculus [19]): Active
- inhibition [25]: Active

SMILES: CSC(=O)Cc1ccc(-c2cnc(C(=O)CCCCCCc3ccccc3)o2)nc1
- inhibition [26]: Active

SMILES: O=C(CCCCCCc1ccccc1)c1ncc(-c2ccc(CCl)cn2)o1
- Ki [1]: 24.6 nM

SMILES: CS(=O)(=O)/C=C/c1ccc(-c2cnc(C(=O)CCCCCCc3ccccc3)o2)nc1
- Ki [24]: 0.3 nM
- Ratio IC50 (Mus musculus [10]): > 10000
- inhibition [23]: Active
- Ratio IC50 (Mus musculus [12]): > 200
- fold change (FC) (Mus musculus [13]): 2.8
- remaining activity after dilution [14]: Active
- Ratio IC50 (Mus musculus [16]): > 10000

SMILES: CCOC(=O)/C=C/c1ccc(-c2cnc(C(=O)CCCCCCc3ccccc3)o2)nc1
- remaining activity after dilution [14]: Active
- inhibition [27]: Dose-dependent effect

SMILES: C[S+]([O-])/C=C/c1ccc(-c2cnc(C(=O)CCCCCCc3ccccc3)o2)nc1 (configuration not stated)
- inhibition [28]: Active
- Ratio IC50 (Mus musculus [10]): > 10000
- Ratio IC50 (Mus musculus [12]): > 200
- fold change (FC) (Mus musculus [13]): 2.6
- remaining activity after dilution [14]: Active
- Ratio IC50 (Mus musculus [16]): > 10000

SMILES: CSCCCCCc1cnc(C(=O)CCCCCCc2ccccc2)o1
- Ki [24]: 6.4 nM

SMILES: N#C/C=C/c1ccc(-c2cnc(C(=O)CCCCCCc3ccccc3)o2)nc1
- Ki [1]: 2.7 nM
- remaining activity after dilution [14]: Active
- inhibition [27]: Dose-dependent effect

SMILES: CSC(=O)c1ccc(-c2cnc(C(=O)CCCCCCc3ccccc3)o2)nc1
- Ki [24]: 2 nM
- Stability [20]: Stable
- Ki [2]: 2 nM
- inhibition [21]: Active
- Stability [29]: Stable

SMILES: N#CCCCCCc1cnc(C(=O)CCCCCCc2ccccc2)o1
- Ki [1]: 4 nM
